This is an account of results in ChEMBL document CHEMBL2407047, “Molecular design, synthesis and biological evaluation of 1,4-dihydro-4-oxoquinoline ribonucleosides as TcGAPDH inhibitors with trypanocidal activity” (Bioorg Med Chem Lett, 2013).

The target in series [1] is T1, Glyceraldehyde-3-phosphate dehydrogenase, glycosomal (Trypanosoma cruzi, UniProt P22513). The series can be described thus: Inhibition of Trypanosoma cruzi glycosomal GAPDH. In short, it runs like this:
(§1)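 Enzyme assays were run by isothermal titration calorimetry (ITC), probing the GAPDH NAD+ cosubstrate site and the active site. Affinity is reported as apparent Ki. Mode of inhibition was judged from how NAD+ and G3P KM and Vmax respond. Kinetic models were compared by second-order Akaike's information criterion.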

The nature of series [2]: Selectivity index, ratio of C57BL/6 mouse spleen cells to trypomastigotes forms of Trypanosoma cruzi Tulahuen infected in monkey LLC-MK2 cells. The class given is toxicity, cell-based. Conditions: read-out: Selectivity Index.
The subject of the next series is Trypanosoma cruzi. Put plainly: Trypanocidal activity against trypomastigotes forms of Trypanosoma cruzi Tulahuen infected in monkey LLC-MK2 cells after 24 hrs by beta-galactosidase reporter assay. The series is classed as functional. A general note: In a reporter assay the amount or activity of a reporter protein is the signal.
Series [3] deals with T1, Glyceraldehyde-3-phosphate dehydrogenase, glycosomal. The series can be described thus: Non-competitive inhibition of Trypanosoma cruzi glycosomal GAPDH active site by ITC method. Conditions: read-out: Ki(app). In short, it runs like this:
as §1
(Isothermal titration calorimetry measures the heat released or taken up as one component is titrated into another.)

Series [4] can be described thus: Cytotoxicity against C57BL/6 mouse spleen cells after 24 hrs using propidium iodide by flow cytometry. The series is classed as cell-based. In short, it runs like this: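 Spleen cells were isolated from C57BL/6 mice by mechanical dissociation. They were incubated with compound at 5·10⁶ cells mL⁻¹ for 24 h at 37 °C under 5% CO2, then stained with 10 µg mL⁻¹ propidium iodide and analysed by flow cytometry. Two experiments were run in duplicate; mean plus standard deviation is reported.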
A general note: In flow cytometry, cells or beads pass a laser one at a time.

For series [5], the target named is T1, Glyceraldehyde-3-phosphate dehydrogenase, glycosomal. Put plainly: Competitive inhibition of Trypanosoma cruzi glycosomal GAPDH NAD+ binding site by ITC method. The note with it: read-out: Ki(app). The gist of the method:
as §1

A further series deals with Saccharomyces cerevisiae. Put plainly: Cytotoxicity against Saccharomyces cerevisiae by FUN-1 fluorescence assay. The class given is organism-based. Conditions: in vivo. The gist of the method: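 Log-phase S. cerevisiae (CBMAI 0194) was grown in LB with 2% glucose and 10 mmol L⁻¹ acetate buffer, pH 5, at 37 °C. Cells were resuspended in NaHEPES pH 7.2 at 10⁷ cells mL⁻¹ and stained with FUN-1 (working solution 200 µmol L⁻¹) for 30 min, with or without compound, in 0.6% DMSO. Fluorescence (excitation 485 nm; emission 530/620 nm) was read every 10 min for 1 h at 37 °C. Viability was taken from the red/green ratio.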

T1 sequence (P22513 whole entry): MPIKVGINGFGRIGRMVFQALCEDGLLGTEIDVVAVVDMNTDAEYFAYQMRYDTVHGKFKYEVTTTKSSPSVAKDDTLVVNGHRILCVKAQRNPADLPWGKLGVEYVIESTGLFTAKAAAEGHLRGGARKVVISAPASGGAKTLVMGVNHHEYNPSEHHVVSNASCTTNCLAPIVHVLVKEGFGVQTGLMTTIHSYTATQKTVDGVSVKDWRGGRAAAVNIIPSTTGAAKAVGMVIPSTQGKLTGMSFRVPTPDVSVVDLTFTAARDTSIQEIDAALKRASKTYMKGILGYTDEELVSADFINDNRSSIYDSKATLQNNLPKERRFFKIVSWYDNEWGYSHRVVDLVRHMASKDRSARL

In general, IC50 refers to the concentration at which inhibition is half-maximal. Consider `CCOC(=O)c1cn([C@@H]2O[C@H](COC(=O)c3ccccc3)[C@@H](OC(=O)c3ccccc3)[C@H]2OC(=O)c2ccccc2)c2ccc(Cl)cc2c1=O`, for which, in series [1], half-maximal inhibition (IC50) required 40.7 µM.
`O=C(O)c1cn([C@@H]2O[C@H](CO)[C@@H](O)[C@H]2O)c2cc(Br)ccc2c1=O`: the selectivity ratio in series [2] was > 27. Also, the Activity in the series on Trypanosoma cruzi is 18 µmol/L; in series [4], > 500 µmol/L. The Ki in series [3] amounted to 151 µM; in series [5], 16 µM.
On to `Cc1ccc2c(=O)c(C(=O)O)cn([C@@H]3O[C@H](CO)[C@@H](O)[C@H]3O)c2c1`, for which the Ki in series [5] was 17.1 µM.
Regarding `COc1ccc2c(c1)c(=O)c(C(=O)O)cn2[C@@H]1O[C@H](CO)[C@@H](O)[C@H]1O`, in series [2], the selectivity ratio was 1. The Activity was >500 µmol/L with Trypanosoma cruzi and > 500 µmol/L in series [4]. Besides, the Ki worked out at 305 µM in series [3] and 18.7 µM in series [5].
As for `O=C(O)c1cn([C@@H]2O[C@H](CO)[C@@H](O)[C@H]2O)c2ccc(Br)cc2c1=O`, the Activity entry in the series with Saccharomyces cerevisiae was “Toxic”. Further, the Ki in series [5] came out at 29.5 µM.
Regarding `Cc1ccc2c(c1)c(=O)c(C(=O)O)cn2[C@@H]1O[C@H](CO)[C@@H](O)[C@H]1O`, the Ki in series [5] stood at 57.6 µM.
As for `COc1ccc2c(=O)c(C(=O)O)cn([C@@H]3O[C@H](CO)[C@@H](O)[C@H]3O)c2c1`, the Ki is 105 µM in series [3] and 59.5 µM in series [5]. Moreover, the Activity result in the series with Saccharomyces cerevisiae was “Toxic”.
Take `O=C(O)c1cn([C@@H]2O[C@H](CO)[C@@H](O)[C@H]2O)c2ccc(Cl)cc2c1=O`: in series [5], the Ki amounted to 32.3 µM.
With `O=C(Cn1ccnc1[N+](=O)[O-])NCc1ccccc1` [BENZNIDAZOLE], the selectivity ratio in series [2] is > 26. In addition, the Activity in the series on Trypanosoma cruzi was 19 µmol/L; in series [4], > 500 µmol/L.
